In ChEMBL document CHEMBL3044983, “Antifungal activity and biotransformation of diisophorone by Botrytis cinerea” (J Agric Food Chem, 2005):
Active and inactive are the calls of the source. The calls are words filed in the database; no cut-off is given here.

What was measured:
Botrytis cinerea [1] = assay: Antifungal activity against Botryotinia fuckeliana UCA992 assessed as inhibition of radial mycelial growth up to 100 ppm for 5 days by poisoned food technique; format: functional, organism-based
How it was run: (§1)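 Radial growth on glucose-malt-peptone-agar (pH 6.5-7.0). Test compound was added in ethanol to final 50-200 mg/L, and ethanol was equal in control and treated plates. A 1.5 cm mycelial disk from an actively growing culture was placed at the plate centre, and radial growth was followed over 8 days. Percent inhibition was taken from colony diameters relative to the negative control, as the mean of triplicates.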

Botrytis cinerea [2] = assay: Antifungal activity against Botryotinia fuckeliana UCA992 assessed as inhibition of radial mycelial growth up to 50 ppm for 5 days by poisoned food technique; format: functional
Botrytis cinerea [3] = assay: Antifungal activity against Botryotinia fuckeliana 2100 assessed as inhibition of radial mycelial growth for 5 days by poisoned food technique; format: functional, organism-based
Botrytis cinerea [4] = assay: Antifungal activity against Botryotinia fuckeliana UCA992 assessed as inhibition of radial mycelial growth up to 200 ppm for 5 days by poisoned food technique; format: functional; how it was run: as §1
Botrytis cinerea [5] = assay: Antifungal activity against Botryotinia fuckeliana 2100 assessed as inhibition of radial mycelial growth at 50 ppm for 5 days by poisoned food technique; format: functional; settings: Botrytis cinerea, 2100, 120 h; how it was run: as §1
Botrytis cinerea [6] = assay: Antifungal activity against Botryotinia fuckeliana UCA992 assessed as inhibition of radial mycelial growth for 5 days by poisoned food technique; format: functional, organism-based
Botrytis cinerea [7] = assay: Antifungal activity against Botryotinia fuckeliana UCA992 assessed as inhibition of radial mycelial growth up to 150 ppm for 5 days by poisoned food technique; format: functional; how it was run: as §1

SMILES	inhibition (Botrytis cinerea [1])	inhibition (INH) (Botrytis cinerea [2])	IC50 (Botrytis cinerea [3])	inhibition (INH) (Botrytis cinerea [4])	inhibition at 50 ppm (Botrytis cinerea [5])	IC50 (Botrytis cinerea [6])	inhibition (INH) (Botrytis cinerea [7])	inhibition (Botrytis cinerea [4])
CC1(C)CC(=O)C2=C(C1)C[C@]1(C)CC(C)(C)C[C@@]2(O)C1 [DIISOPHORONE]	inactive	6%	70 ppm	92%	69%	89 ppm	76%	
CC1(C)C[C@@]2(C)CC3=C(C(=O)CC(C)(C)[C@@H]3O)[C@@](O)(C1)C2	inactive							inactive
CC1(C)C[C@@]2(O)C[C@@](C)(C1)[C@H](O)C1=C2C(=O)C[C@@](C)(CO)C1	inactive							inactive
CC1(C)C[C@@]2(C)CC3=C(C(=O)CC(C)(C)[C@H]3O)[C@@](O)(C1)C2	inactive							inactive
CC1(C)CC(=O)C2=C(C1)[C@@H](O)[C@]1(C)CC(C)(C)C[C@@]2(O)C1	inactive							inactive
